Reference: ChEMBL document CHEMBL5236609, “Optimization of 1,2,4-Triazole-3-thiones toward Broad-Spectrum Metallo-β-lactamase Inhibitors Showing Potent Synergistic Activity on VIM- and NDM-1-Producing Clinical Isolates” (J Med Chem, 2022)
pKd: −log10 of the molar value. The source made the active and inactive calls. No cut-off for these calls is given here.

Columns and labels:
[1] = Metabolic stability in CD-1 mouse microsomes assessed as half life at 37 degC by LC-MS/MS analysis; type: ADME, Microsome
How it was run: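 Mouse liver microsomes, mixed gender, at 37 °C for 40 min; propranolol control. Reports t1/2, intrinsic clearance and % intact compound remaining at 40 min.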

[2] = tested on: Pseudomonas aeruginosa; assay: Antimicrobial activity against blaVIM-2-producing multidrug-resistant Pseudomonas aeruginosa VA-182/00 clinical isolate assessed as meropenem MIC at 32 ug/ml by broth microdilution method (reference value: 128 ug/ml); type: functional; details: dose 32 µg/ml
How it was run: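 Inoculum was 5×10^4 CFU/well. Each inhibitor was present at a fixed 32 μg/mL, and MICs were also taken without inhibitor.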

[3] = Binding affinity to Zn(II) assessed as change in enthalpy by isothermal calorimetric assay
[4] = tested on: Escherichia coli; assay: Antimicrobial activity against blaNDM-1-producing multidrug-resistant Escherichia coli SI-004 clinical isolate assessed as meropenem MIC using cation-adjusted Mueller-Hinton broth at 2 ug/ml by broth microdilution method (reference value: 64 ug/ml); type: functional; details: dose 2 µg/ml
How it was run: (§1)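 Checkerboard broth microdilution in cation-supplemented Mueller–Hinton broth, inoculum 5×10^4 CFU/well, per CLSI. […] The average fractional inhibitory concentration index was computed from the checkerboard.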

[5] = tested on: Bacteria; assay: Inhibition of bacterial IMP-1 (unknown origin) expressed in Escherichia coli EXPRESS BL21(DE3) assessed as inhibition constant by measuring rate of substrate hydrolysis at 100 uM by UV-visible spectrophotometry relative to control
How it was run: (§2)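 Reporter-substrate assay with purified MBL (1–70 nM final) in 50 mM HEPES pH 7.5 at 30 °C. […] Inhibitor 0.5–1000 μM final. Ki derived from the v0/vi vs [I] slope assuming competitive inhibition, or from a Dixon plot. Ki given when inhibition >70%, otherwise % inhibition at 100 μM. Triplicate.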

[6] = tested on: Klebsiella pneumoniae; assay: Antimicrobial activity against blaVIM-1-producing multidrug-resistant Klebsiella pneumoniae 7023 clinical isolate assessed as meropenem MIC using cation-adjusted Mueller-Hinton broth at 8 ug/ml by broth microdilution method (reference value: […] ug/ml); type: functional; details: dose 8 µg/ml; how it was run: as §1
[7] = tested on: Escherichia coli; assay: Antimicrobial activity against blaNDM-1-producing multidrug-resistant Escherichia coli SI-004 clinical isolate assessed as meropenem MIC using cation-adjusted Mueller-Hinton broth at 16 ug/ml by broth microdilution method (reference value: 64 ug/ml); type: functional; details: dose 16 µg/ml; how it was run: as §1
[8] = tested on: Bacteria; assay: Inhibition of bacterial VIM-2 (unknown origin) assessed as decrease in Zn(II) content in protein at 50 uM by native MS analysis
How it was run: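 Purified VIM-2 or NDM-1 was given 2 mM TCEP and 2 equiv ZnCl2, incubated 1 h, and dialysed overnight into 100 mM ammonium acetate pH 7.5. Enzyme at 10 μM was then incubated 5 min with 50 μM compound. Positive-mode nanoESI on an Orbitrap, scanning m/z 1000–4000. Species assigned from deconvoluted masses.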

[9] = tested on: Klebsiella pneumoniae; assay: Antimicrobial activity against blaVIM-1-producing multidrug-resistant Klebsiella pneumoniae 7023 clinical isolate assessed as meropenem MIC using cation-adjusted Mueller-Hinton broth at 16 ug/ml by broth microdilution method (reference value: […] ug/ml); type: functional; details: dose 16 µg/ml; how it was run: as §1
[10] = tested on: Bacteria; assay: Inhibition of bacterial NDM-1 (unknown origin) assessed as Zn(II) content in protein at 48 uM at 48 uM by overnight equilibrium dialysis
How it was run: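 VIM-2 or NDM-1 (3 μM final) in 50 mM HEPES pH 7.5 mixed with compound at 0–48 μM. Incubated 1 h on ice, then dialysed overnight at 4 °C against 50 mM HEPES pH 7.5. Zn(II) content measured by atomic absorption at 213.86 nm against a zinc standard curve. Each point averages three samples.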

[11] = Chelation of Zn(II) in bacterial NDM-1 (unknown origin) by isothermal calorimetric assay
[12] = Binding affinity to Zn(II) assessed as dissociation constant by isothermal calorimetric assay
[13] = tested on: Klebsiella pneumoniae; assay: Antimicrobial activity against blaVIM-4-producing multidrug-resistant Klebsiella pneumoniae VA-416/02 clinical isolate assessed as meropenem MIC using cation-adjusted Mueller-Hinton broth at 1 ug/ml by broth microdilution method (reference value: […] ug/ml); type: functional; details: dose 1 µg/ml; how it was run: as §1
[14] = tested on: Bacteria; assay: Binding affinity to bacterial VIM-2 (unknown origin) assessed as change in enthalpy by isothermal calorimetric assay
How it was run: (§3)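 ITC at 25 °C. VIM-2 at 19 μM in 10 mM HEPES-NaOH, 0.15 M NaCl, pH 7.5 with DMSO matched to 1%, titrated with compound at 200 μM: one 0.5 μL injection, then 19 × 2 μL at 150 s intervals. Buffer dilution heats subtracted. Nonlinear fit gives n, Ka and ΔH°; values regarded as apparent.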

[15] = tested on: Bacteria; assay: Inhibition of bacterial Metallo-beta-lactamase VIM-1 (unknown origin) at 100 uM relative to control; how it was run: as §2
[16] = Chelation of Zn(II) in bacterial VIM-2 (unknown origin) by isothermal calorimetric assay; how it was run: as §3
[17] = biological target: T1, Aminopeptidase N (Sus scrofa) (UniProt P15145); assay: Inhibition of porcine APN using fluorogenic substrate H-Leu-AMC measured for 1 h rat 100 uM relative to control
T1 sequence (whole entry): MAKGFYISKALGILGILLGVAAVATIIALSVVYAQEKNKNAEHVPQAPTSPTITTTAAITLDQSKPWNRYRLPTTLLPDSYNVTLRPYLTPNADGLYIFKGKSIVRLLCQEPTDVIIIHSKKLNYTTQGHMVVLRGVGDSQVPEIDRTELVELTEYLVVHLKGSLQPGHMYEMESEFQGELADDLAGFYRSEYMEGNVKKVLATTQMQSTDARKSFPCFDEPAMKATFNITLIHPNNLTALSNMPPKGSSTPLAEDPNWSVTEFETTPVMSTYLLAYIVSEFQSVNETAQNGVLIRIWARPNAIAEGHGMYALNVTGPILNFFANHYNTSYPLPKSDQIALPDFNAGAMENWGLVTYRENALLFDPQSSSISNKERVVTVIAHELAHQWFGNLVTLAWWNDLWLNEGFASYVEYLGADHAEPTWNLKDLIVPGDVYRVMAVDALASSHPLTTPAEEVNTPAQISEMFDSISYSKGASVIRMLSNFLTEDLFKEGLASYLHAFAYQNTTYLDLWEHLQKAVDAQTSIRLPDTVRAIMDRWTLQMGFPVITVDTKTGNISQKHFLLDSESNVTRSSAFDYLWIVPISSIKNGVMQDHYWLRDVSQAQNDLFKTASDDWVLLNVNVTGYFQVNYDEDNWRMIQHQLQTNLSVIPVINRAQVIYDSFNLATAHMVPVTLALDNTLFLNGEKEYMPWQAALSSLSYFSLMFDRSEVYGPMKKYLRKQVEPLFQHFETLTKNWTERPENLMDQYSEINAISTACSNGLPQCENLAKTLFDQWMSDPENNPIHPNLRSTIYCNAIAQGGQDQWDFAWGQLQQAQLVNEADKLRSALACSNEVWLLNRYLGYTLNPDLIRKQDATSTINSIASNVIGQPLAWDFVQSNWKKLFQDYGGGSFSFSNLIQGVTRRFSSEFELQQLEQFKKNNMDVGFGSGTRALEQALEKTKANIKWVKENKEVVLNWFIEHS

O=C(O)[C@H](CCn1c(-c2ccccc2)n[nH]c1=S)N(Cc1c[nH]cn1)Cc1c[nH]cn1 showed a half-life [1] of over 40 min and an MIC [2] of 8 µg/mL.

With O=C(O)[C@H](CCCn1c(-c2ccccc2)n[nH]c1=S)N(Cc1c[nH]cn1)Cc1c[nH]cn1 the deltaH [3] was 5 kcal/mol, the MIC [4] was 64 µg/mL and the inhibition [5] was 40%. It also gave an MIC [6] of 1 µg/mL, an MIC [7] of 0.06 µg/mL and a half-life [1] of over 40 min. The inhibition [8] was “Active”, the MIC [9] was 0.06 µg/mL and the Activity [10] was 1.09 equiv. The Activity [11] was “Active”, the pKd [12] was 8.00 and the MIC [2] was 8 µg/mL. For the same molecule, the MIC [13] was 8 µg/mL, the deltaH [14] was -9.8 kcal/mol and the inhibition [15] was 57%. For the same molecule, the Activity [16] was “Active”.

With O=C(O)[C@H](CCCn1c(-c2ccc3ccccc3c2)n[nH]c1=S)N(Cc1c[nH]cn1)Cc1c[nH]cn1 the half-life [1] was over 40 min and the MIC [2] was 8 µg/mL.

Molecule Cc1[nH]cnc1CN(Cc1c[nH]cn1)[C@@H](CCCn1c(-c2ccccc2)n[nH]c1=S)C(=O)O has an inhibition [17] of 58%, a half-life [1] of over 40 min and an MIC [2] of 8 µg/mL.

For O=C(O)[C@H](CCCn1c(-c2ccccc2)n[nH]c1=S)N(Cc1ccccn1)Cc1ccccn1, the deltaH [3] was 6 kcal/mol, the inhibition [5] was under 30% and the inhibition [17] was 30%. For the same molecule, the half-life [1] was over 40 min, the inhibition [8] was “Active” and the Activity [10] was 1.09 equiv. The Activity [11] was “inactive”, the pKd [12] was 8.00 and the MIC [2] was 16 µg/mL. For the same molecule, the Activity [16] was “inactive”.
